Assay results: ChEMBL document CHEMBL3259711, “Synthesis, anti-HIV and cytostatic evaluation of 3'-deoxy-3'-fluorothymidine (FLT) pro-nucleotides” (Bioorg Med Chem Lett, 2014)

Key:
[1] = system: Human immunodeficiency virus 1; assay: Antiretroviral activity against HIV-1 3B infected in human CEM/0 cells expressing thymidine kinase assessed as inhibition of virus-induced giant cell formation after 4 to 5 days by microscopic analysis; format: functional, organism-based; details: Human immunodeficiency virus 1, 3B, CCRF-CEM
Outline: (§1)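 CEM cells (~3 × 10⁵/mL; wild-type or thymidine kinase-deficient) infected with 100 CCID₅₀/mL HIV-1(IIIB) or HIV-2(ROD) with serial compound dilutions; 4–5 days at 37 °C, humidified CO₂. Syncytium (giant cell) formation scored microscopically; EC₅₀ = concentration inhibiting giant cell formation by 50%. Means of at least 2–3 independent experiments.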

[2] = system: Human immunodeficiency virus 2; assay: Antiretroviral activity against HIV-2 ROD infected in thymidine kinase-deficient human CEM cells assessed as inhibition of virus-induced giant cell formation after 4 to 5 days by microscopic analysis; format: functional, organism-based; details: Human immunodeficiency virus 2, ISOLATE ROD, CCRF-CEM; outline: as §1
CCRF-CEM [3] = assay: Cytostatic activity against human CEM/0 cells expressing thymidine kinase assessed as inhibition of cell proliferation after 48 hrs by Coulter counter analysis; format: functional, cell-based
Outline: (§2)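 Tumour cells ((5–7.5) × 10⁴ per well) grown with test compound for 48 h at 37 °C, humidified CO₂; cells counted by Coulter counter. IC₅₀ = concentration inhibiting proliferation by 50%. Means of at least 2–3 independent experiments.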

[4] = system: Human immunodeficiency virus 2; assay: Antiretroviral activity against HIV-2 ROD infected in human CEM/0 cells expressing thymidine kinase assessed as inhibition of virus-induced giant cell formation after 4 to 5 days by microscopic analysis; format: functional, organism-based; details: Human immunodeficiency virus 2, ISOLATE ROD, CCRF-CEM; outline: as §1
CCRF-CEM [5] = assay: Cytostatic activity against thymidine kinase-deficient human CEM cells assessed as inhibition of cell proliferation after 48 hrs by Coulter counter analysis; format: functional, cell-based; outline: as §2
L1210 = assay: Cytostatic activity against mouse L1210 cells assessed as inhibition of cell proliferation after 48 hrs by Coulter counter analysis; format: functional, cell-based; details: L1210, 48 h; outline: as §2
CCRF-CEM [6] = assay: Cytostatic activity against thymidine kinase-deficient human CEM cells assessed as inhibition of cell proliferation at EC50 after 48 hrs by Coulter counter analysis; format: cell-based
[7] = Cytostatic activity against human CEM/0 cells expressing thymidine kinase assessed as inhibition of cell proliferation at EC50 after 48 hrs by Coulter counter analysis; format: cell-based; details: ccrf-cem
[8] = system: Human immunodeficiency virus 2; assay: Ratio of EC50 for HIV-2 ROD infected in thymidine kinase-deficient human CEM cells to EC50 for HIV-2 ROD infected in human CEM/0 cells expressing thymidine kinase; format: functional, ISOLATE ROD, CCRF-CEM

EC50 [1] [nM]	EC50 [2] [µM]	EC50 [4] [nM]	SMILES	IC50 (CCRF-CEM [3]) [µM]	IC50 (CCRF-CEM [5]) [µM]	IC50 (L1210) [µM]	Activity (CCRF-CEM [6])	Activity [7]	Ratio EC50 [8]
17	20	45	Cc1cn([C@H]2C[C@H](F)[C@@H](COP(=O)(N[C@@H](C)C(=O)OCC(C)(C)C)N[C@@H](C)C(=O)OCC(C)(C)C)O2)c(=O)[nH]c1=O	66	43	3.8			
36	1	130	Cc1cn([C@H]2C[C@H](F)[C@@H](COP(=O)(N[C@@H](C)C(=O)OCc3ccccc3)N[C@@H](C)C(=O)OCc3ccccc3)O2)c(=O)[nH]c1=O	17	22	1.2	Non-toxic	Non-toxic	
100	1.3	240	CCOC(=O)[C@H](C)NP(=O)(OC[C@H]1O[C@@H](n2cc(C)c(=O)[nH]c2=O)C[C@@H]1F)Oc1ccccc1 (some centres undefined)	> 250	> 250	4.4			
750	28	1100	Cc1cn([C@H]2C[C@H](F)[C@@H](COP(=O)(N[C@@H](C)C(=O)OC(C)C)Oc3ccccc3)O2)c(=O)[nH]c1=O (some centres undefined)	145	> 250	23			
48	2	140	Cc1cn([C@H]2C[C@H](F)[C@@H](COP(=O)(N[C@@H](C)C(=O)OC3CCCCC3)Oc3cccc4ccccc34)O2)c(=O)[nH]c1=O (some centres undefined)	13	20	2.9	Non-toxic	Non-toxic	
650	89	1600	COP(=O)(N[C@@H](C)C(=O)OCc1ccccc1)OC[C@H]1O[C@@H](n2cc(C)c(=O)[nH]c2=O)C[C@@H]1F (some centres undefined)	100	> 250	43			
32	0.87	80	Cc1cn([C@H]2C[C@H](F)[C@@H](COP(=O)(N[C@@H](C)C(=O)OCC(C)(C)C)Oc3cccc4ccccc34)O2)c(=O)[nH]c1=O (some centres undefined)	14	20	1.9	Non-toxic	Non-toxic	10
160	5.2	180	CCOC(=O)[C@H](C)NP(=O)(OC[C@H]1O[C@@H](n2cc(C)c(=O)[nH]c2=O)C[C@@H]1F)Oc1cccc2ccccc12 (some centres undefined)	81	138	6			
560	> 50	1000	Cc1cn([C@H]2C[C@H](F)[C@@H](COP(=O)(N[C@@H](C)C(=O)OC(C)C)Oc3cccc4ccccc34)O2)c(=O)[nH]c1=O (some centres undefined)	206	> 250	24			
130	2	180	Cc1cn([C@H]2C[C@H](F)[C@@H](COP(=O)(N[C@@H](C)C(=O)OCc3ccccc3)Oc3ccccc3)O2)c(=O)[nH]c1=O (some centres undefined)	117	172	5.8			
290	> 50	900	Cc1cn([C@H]2C[C@H](F)[C@@H](COP(=O)(N[C@@H](C)C(=O)OC(C)(C)C)Oc3ccccc3)O2)c(=O)[nH]c1=O (some centres undefined)	124	> 250	6.3			
6.2	> 50	18	Cc1cn([C@H]2C[C@H](F)[C@@H](CO)O2)c(=O)[nH]c1=O [ALOVUDINE]	39	> 250	0.081			> 1000
550	4.7	1300	COC(=O)[C@H](C)NP(=O)(OC[C@H]1O[C@@H](n2cc(C)c(=O)[nH]c2=O)C[C@@H]1F)Oc1ccccc1 (some centres undefined)	> 250	> 250	8.2			
2300	> 50	4700	Cc1cn([C@H]2C[C@H](F)[C@@H](COP(=O)(N[C@@H](C)C(=O)OC(C)(C)C)Oc3cccc4ccccc34)O2)c(=O)[nH]c1=O (some centres undefined)	148	> 250	36			
430	3	650	COC(=O)[C@H](C)NP(=O)(OC[C@H]1O[C@@H](n2cc(C)c(=O)[nH]c2=O)C[C@@H]1F)Oc1cccc2ccccc12 (some centres undefined)	66	112	3			
120	2.1	180	Cc1cn([C@H]2C[C@H](F)[C@@H](COP(=O)(N[C@@H](C)C(=O)OCc3ccccc3)Oc3cccc4ccccc34)O2)c(=O)[nH]c1=O (some centres undefined)	54	57	5.2			
